OXTR potentiate: potentiates the human oxytocin receptor response; hit rate 0.061% among 320,000; activation, % at 3 µM; CHO-OTR cells, Fluo-8 calcium fluorescence, potentiator mode; 0% = oxytocin EC15, 100% = EC100;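 active means activation above that plate's cutoff, the mean activation of tested compounds plus 3 SD, cut at about 6.6% in these data, passing the limit was not always enough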;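 further: 100% uses oxytocin at 75 nM as the full agonist control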
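Replication – single well per compound, singlicate · Assay system – CHO cell line stably expressing human OTR · Timing – 6 min pre-incubation, 100 s read · Measure – normalized max/min fluorescence ratio, % activation · Doses – 3.0 µM, one dose · Detection – Fluo-8 calcium dye fluorescence · Probe or stimulus – oxytocin near EC15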
TRPML3 ag: activates the human TRPML3 channel. HEK293 TRPML3-YFP, Fluo-8 calcium fluorescence; 100% = the carbachol control signal. hit rate 0.29% among 220,000. activation, % at 3 µM;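 active means activation above its plate's cutoff, the mean activation of the plate's test wells plus 3 SD, cut at about 12% in these data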;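 further: 0% = DMSO only wells and 100% = carbachol wells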
Target sequence (Q8TDD5 whole entry, looked up): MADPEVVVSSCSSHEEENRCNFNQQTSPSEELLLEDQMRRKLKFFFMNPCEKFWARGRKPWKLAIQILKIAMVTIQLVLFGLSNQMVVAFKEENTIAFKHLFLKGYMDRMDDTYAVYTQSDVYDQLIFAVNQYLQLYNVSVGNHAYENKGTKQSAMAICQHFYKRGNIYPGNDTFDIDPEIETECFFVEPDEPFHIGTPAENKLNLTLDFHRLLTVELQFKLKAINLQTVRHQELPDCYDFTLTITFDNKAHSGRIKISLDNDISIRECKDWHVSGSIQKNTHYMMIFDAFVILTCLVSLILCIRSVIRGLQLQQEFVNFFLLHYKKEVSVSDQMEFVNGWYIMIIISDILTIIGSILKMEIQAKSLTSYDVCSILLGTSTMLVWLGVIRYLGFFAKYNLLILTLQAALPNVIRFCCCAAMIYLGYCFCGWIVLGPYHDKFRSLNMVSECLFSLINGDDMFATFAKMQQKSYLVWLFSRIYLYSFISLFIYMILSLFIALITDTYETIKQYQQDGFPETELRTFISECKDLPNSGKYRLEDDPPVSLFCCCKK
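Test system: HEK293 cells stably carrying human TRPML3-YFP; Doses: single dose, 3 µM final nominal compound, 0.3% DMSO final; Schedule: dye loading 1 h 37 °C then 30 min ambient, 125 s read; Technique: Fluo-8 calcium fluorescence; Benchmarks: high control carbachol 87 µM, low control DMSO.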
OXTR agonist: agonists of human oxytocin receptor; hit rate 0.32% among 320,000; P30559; CHO-OTR cells, Fluo-8 calcium fluorescence; normalized: DMSO 0%, oxytocin 100%; activation, % at 3 µM;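 active means activation above the mean of all tested compounds plus 3 SD, cutoff set per screening run, cut at about 20% in these data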;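 further: peak over basal fluorescence ratio from a 100 s FLIPR kinetic read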
V1R ag counter: V1a receptor agonism, counter-screen for OXTR agonists; AID 2797; hit rate 0.25% among 320,000; activation, % at 3 µM; P37288; CHO-V1R cells, Fluo-8 calcium fluorescence, agonist mode; 0% DMSO, 100% 3 nM vasopressin;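 active means activation above the mean activation of all tested compounds plus 3 SD, per screening run, cut at about 20% in these data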;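 further: signal is peak over basal fluorescence ratio across a 100 second FLIPR read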
zfTRPN1 agonist: activates the zebrafish TRPN1 channel; HEK293 zebrafish TRPN1-YFP, Fluo-8 calcium fluorescence; 100% = response to 87 µM carbachol; activation, % at 3 µM; hit rate 0.18% among 220,000;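 active means activation above its plate's cutoff, the mean activation of test wells on that plate plus 3 SD, cut at about 19% in these data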;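 further: 0% = DMSO alone and 100% = 87 µM carbachol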
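Material: zebrafish TRPN1-YFP in HEK293 cells. Doses: one dose of 3 µM, 0.3% DMSO. Incubation: dye 1 h 37 °C plus 30 min RT. Measured by: intracellular calcium fluorescence with Fluo-8.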
OXTR agonist cf: confirmation of human oxytocin receptor agonists. shares compounds with OXTR agonist. CHO-OTR cells, Fluo-8 calcium fluorescence, agonist. activation, % at 3 µM. hit rate 20% among 390;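 active means mean activation above about 20% derived from the earlier single-dose screen, limit read from the data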;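 further: peak over minimum fluorescence ratio per well during a 100 second FLIPR read; 0% = DMSO alone and 100% = oxytocin high control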
V1R ag counter 3x: V1R agonism in triplicate, counter-screen for OXTR agonists | hit rate 10% among 390 | activation, % at 3 µM | CHO-V1R cells, Fluo-8 calcium fluorescence, agonist | AID 434991 | shares compounds with OXTR agonist;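 active means mean activation over triplicate exceeds the hit threshold set in the earlier primary screen, cut at about 20% in these data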;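 further: peak over basal fluorescence ratio within a 100 second read; 0% = DMSO alone and 100% = 3 nM vasopressin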
Active calls of the source: *; / = no result shown. An excerpt weighted towards active compounds, which were near 0.58% of everything screened.

SMILES	OXTR potentiate	TRPML3 ag	OXTR agonist	V1R ag counter	zfTRPN1 agonist	OXTR agonist cf	V1R ag counter 3x
CC(=O)c1c(C)[nH]c(C(=O)CN2C(=O)NC(C)(c3ccc(C)cc3)C2=O)c1C (configuration not stated)	-13	7	20*	20	17	26*	17
Cc1nc2ccccc2n2c(O)c(CC(=O)O)cc12	2	1	24*	15	0	1	2
COc1ccccc1CCNCc1ccc(OC)c(OCc2ccccc2)c1	-11	1	22*	13	3	12	9
Cc1ccc(OCC(=O)OCC(=O)Nc2ccc3c(c2)OCO3)cc1C	-7	/	8	5	/	/	/
CC(=O)n1cc(N(C(=O)CCl)c2ccc([N+](=O)[O-])cc2)c2ccccc21	-4	2	10	5	4	/	/
CCOC(=O)c1ccc2c(c1)N(C)C(=O)c1ccccc1S2	-6	/	-3	-1	/	/	/
O=C(O)c1cccc(NC(=O)c2cn(-c3ccccc3)nc2-c2cc3ccccc3o2)c1	-16	0	20*	10	0	7	6
Cc1ccc(Cl)cc1N1CCN(C(=O)C2CCN(S(=O)(=O)c3c(C)nn(C)c3C)CC2)CC1	-12	1	21*	16	4	12	11
C=CCN1C=CC(=CC=C(C#N)C#N)C=C1	-6	1	23*	19	3	25*	30*
Cc1cccc(OCCOC(=O)CN2C(=O)NC3(CCCC3)C2=O)c1	-5	/	-1	0	/	/	/
Cc1nc(SCC(=O)Nc2c(C)nn(C)c2C)c2cnn(-c3ccccc3)c2n1	-17	0	23*	6	1	7	8
COc1ccccc1C(=O)NNC(=S)NC(=O)c1cc(OC)c(OC)c(OC)c1	-18	2	21*	12	3	8	19
COc1cc(C(=O)NC(C(=O)Nc2cccc(C(C)=O)c2)C(C)C)cc(OC)c1OC (configuration not stated)	-10	0	-1	0	0	/	/
CC(=O)N1CCN(c2ccc(NC(=O)c3ccc(Cl)c([N+](=O)[O-])c3)cc2)CC1	-11	/	1	8	/	/	/
C[C@H]1CC[C@H]2C(=O)N[C@H](Cc3ccccc3)C(=O)N2[C@@H]1c1ccccc1	-15	0	30*	0	1	5	-1
Cc1ccc(Oc2ccc(NC(=O)C3=CC=CN4CCS(=O)(=O)N=C34)cc2)cc1	-12	/	24*	7	/	9	2
OC(CNCC1CCCO1)Cn1c2ccc(Cl)cc2c2cc(Cl)ccc21 (configuration not stated)	-16	1	33*	3	2	14	5
CCCCCc1cc(=O)oc2c(C(CCN(CC)CC)c3ccc(N(C)C)cc3)c(OC)cc(OC)c12 (configuration not stated)	2	/	4	0	/	/	/
NS(=O)(=O)c1ccc(CCNCc2ccccc2OCc2ccc(Cl)cc2)cc1	-25	/	28*	17	/	18	7
N#Cc1cc2nc(O)c(O)nc2cc1[N+](=O)[O-]	-7	/	0	-1	/	/	/
CNc1nc2cc([N+](=O)[O-])c([N+](=O)[O-])cc2nc1NC	-11	9	26*	11	27*	23*	16
CC1=NN2C(=N)/C(=C\c3cc(C)n(Cc4ccccc4)c3C)C(=O)N=C2S1	-19	0	22*	8	2	4	8
CCCCN1C(=O)C(=O)N(CC(=O)Nc2cc(Cl)ccc2OC)C1=O	-5	/	4	3	/	/	/
Cc1ccc(NCc2nnc(SCC(=O)c3ccc4c(c3)OCCO4)o2)c(C)c1	-2	0	3	1	1	/	/
O=S(=O)(Nc1nccs1)c1ccc(NS(=O)(=O)c2c(F)cc(F)c(Cl)c2F)cc1	-3	/	1	0	/	/	/
SMILES	OXTR potentiate	TRPML3 ag	OXTR agonist	V1R ag counter	zfTRPN1 agonist	OXTR agonist cf	V1R ag counter 3x
Cc1ccccc1Cn1nnc(C(=O)Nc2ccc3c(c2)OCCO3)c1N	-12	/	5	2	/	/	/
COCCN=C1N[C@@H](c2cccc(C(F)(F)F)c2)C(C(=O)OC)=C(C)N1Cc1ccccc1	-10	/	14	5	/	/	/
O=C(COC(=O)C12CC3CC(CC(C3)C1)C2)NCCc1ccccc1	-3	1	-2	-1	-1	/	/
N#C/C(=C(/O)c1ccc([N+](=O)[O-])cc1)c1nc2ccccc2[nH]1	-9	2	3	1	2	/	/
COc1cc(CNCCc2c[nH]c3ccccc23)ccc1OCc1ccc(F)cc1	-8	3	22*	12	4	18	8
Cc1cccc(OCC(O)Cn2c(=N)n(Cc3ccccc3)c3ccccc32)c1 (configuration not stated)	-13	-1	31*	18	-1	7	6
COc1ccccc1NC(=O)CCCN1C(=O)C(c2ccccc2)Oc2cccnc21 (configuration not stated)	-5	/	1	13	/	/	/
CC(=O)Nc1ccc(S(=O)(=O)Oc2ccc(N3C(=O)C4CCCCC4C3=O)cc2)cc1 (configuration not stated)	-11	7	24*	17	13	14	14
O=C(Cn1ccc2ccccc2c1=O)NCC(=O)N1CCCCC1	-2	/	1	-1	/	/	/
COc1ccc(CNc2ncnc3c2[nH]c2ccccc23)cc1	-16	11	26*	16	15	22*	18
COc1cc(CNCCc2ccc(F)cc2)ccc1OCc1ccc(Cl)nc1	-14	1	22*	13	0	10	1
CCC1(c2ccc(F)cc2)NC(=O)N(CC(=O)Nc2ccc(N3CCCCC3)cc2)C1=O (configuration not stated)	-18	/	27*	15	/	16	14
O=c1c2cc(NC(=S)NCCN3CCCCCC3)ccc2nc2n1CCCCC2	-4	1	-1	0	-1	/	/
Cc1ccc(S(=O)(=O)CCC(=O)Oc2ccc(-c3nnco3)cc2)cc1	-6	/	1	0	/	/	/
CC(Sc1ccc(Cl)cc1)C(=O)Nc1ccc(S(=O)(=O)N2CCOCC2)cc1 (configuration not stated)	-23	6	29*	13	9	21*	10
CC(C)(C)N(NC(=O)Nc1ccc(F)cc1)C(=O)c1ccccc1	-2	0	0	1	1	/	/
CCOC(=O)Cc1ccc(NCc2ccc(Cl)cc2)cc1	-17	-1	-1	-2	1	/	/
CC(C)(CNC(=O)c1ccc(S(=O)(=O)Nc2ccc(Cl)cc2)cc1)N1CCOCC1	-12	/	21*	15	/	10	6
CCOc1ccccc1OCC(=O)Nc1ccc(OC)c(S(=O)(=O)N2CCCCC2)c1	-8	/	0	1	/	/	/
O=C(O)c1cccc(-n2c(/C=C/c3ccccc3)nc3ccccc3c2=O)c1	-10	/	0	1	/	/	/

Screening data (PubChem)
